Data taken from ChEMBL document CHEMBL1147690, “A cassette-dosing approach for improvement of oral bioavailability of dual TACE/MMP inhibitors” (Bioorg Med Chem Lett, 2006).
One block for each molecule: values may come before it.

Experiments:
[1] = target: T1, Disintegrin and metalloproteinase domain-containing protein 17 (Homo sapiens, UniProt P78536); assay: Binding affinity to recombinant TACE
[2] = target: T1, Disintegrin and metalloproteinase domain-containing protein 17; assay: Inhibition of LPS/interferon gamma-stimulated TNFalpha release from HPBMC; format: functional
Collagenase 3 = Collagenase 3 (Homo sapiens, UniProt P45452); assay: Binding affinity to recombinant MMP13
Interstitial collagenase = target: T2, Interstitial collagenase (Homo sapiens, UniProt P03956); assay: Binding affinity to recombinant MMP1
T2 sequence (P03956 whole entry): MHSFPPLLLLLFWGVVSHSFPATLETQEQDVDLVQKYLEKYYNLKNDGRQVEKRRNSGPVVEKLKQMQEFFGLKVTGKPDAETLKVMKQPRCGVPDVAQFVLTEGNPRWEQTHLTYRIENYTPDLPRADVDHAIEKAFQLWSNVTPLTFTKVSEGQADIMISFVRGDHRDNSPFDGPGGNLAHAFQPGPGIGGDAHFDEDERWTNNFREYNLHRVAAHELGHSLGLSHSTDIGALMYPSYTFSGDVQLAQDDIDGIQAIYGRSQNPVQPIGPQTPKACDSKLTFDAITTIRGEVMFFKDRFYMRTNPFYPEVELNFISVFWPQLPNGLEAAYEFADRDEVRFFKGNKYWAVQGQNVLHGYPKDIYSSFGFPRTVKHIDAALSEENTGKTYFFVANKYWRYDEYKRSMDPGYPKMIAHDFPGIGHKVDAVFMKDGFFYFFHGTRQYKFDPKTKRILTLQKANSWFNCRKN

Stromelysin-1 = Stromelysin-1 (Homo sapiens, UniProt P08254); assay: Binding affinity to recombinant MMP3
Chain of Stromelysin-1 (P08254 whole entry): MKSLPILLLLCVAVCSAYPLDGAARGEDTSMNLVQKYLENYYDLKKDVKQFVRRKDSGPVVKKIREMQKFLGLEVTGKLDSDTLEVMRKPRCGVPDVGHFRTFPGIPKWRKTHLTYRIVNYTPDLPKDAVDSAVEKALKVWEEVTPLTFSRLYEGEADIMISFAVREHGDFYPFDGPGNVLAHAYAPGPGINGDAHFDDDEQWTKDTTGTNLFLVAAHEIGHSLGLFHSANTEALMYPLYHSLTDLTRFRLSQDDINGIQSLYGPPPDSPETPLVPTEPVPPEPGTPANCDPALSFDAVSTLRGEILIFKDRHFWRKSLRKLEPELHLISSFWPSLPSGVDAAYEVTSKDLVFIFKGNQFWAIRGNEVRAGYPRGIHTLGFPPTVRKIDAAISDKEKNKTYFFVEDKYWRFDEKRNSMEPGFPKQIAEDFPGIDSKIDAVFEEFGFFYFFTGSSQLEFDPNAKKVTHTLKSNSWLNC
Procedure, shortened: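 Recombinant enzyme activity measured by a fluorimetric assay.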

[3] = Clearance in rat at 1 mg/kg, iv and 3 mg/kg, po; format: ADME, organism-based; conditions: in vivo
Procedure, shortened: (§1)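 Conscious, permanently cannulated rats (n = 4) were dosed with a five-compound cassette or a single compound. Dosing was 1 mg/kg iv into the femoral vein (30% N-methyl-2-pyrrolidone in PEG 200) and 3 mg/kg po by gavage (3% ethanol in corn oil), in the same animals with a 48 h washout. Femoral-artery plasma was sampled for 24 h (iv) or 7 h (po), acetonitrile-precipitated and analysed by HPLC/MS.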

[4] = Volume of distribution in rat at 1 mg/kg, iv and 3 mg/kg, po; format: ADME, organism-based; conditions: in vivo, read-out: Vdss; procedure, shortened: as §1
Rattus norvegicus = assay: Cmax in rat at 3 mg/kg, po normalized to 1 mg/kg; format: ADME, organism-based; set-up: dose 3 mg/kg, route oral; conditions: in vivo; procedure, shortened: as §1
[5] = Oral bioavailability in rat at 1 mg/kg, iv and 3 mg/kg, po; format: ADME, organism-based; conditions: in vivo; procedure, shortened: as §1

T1 sequence (P78536 whole entry, the tested form may be a part): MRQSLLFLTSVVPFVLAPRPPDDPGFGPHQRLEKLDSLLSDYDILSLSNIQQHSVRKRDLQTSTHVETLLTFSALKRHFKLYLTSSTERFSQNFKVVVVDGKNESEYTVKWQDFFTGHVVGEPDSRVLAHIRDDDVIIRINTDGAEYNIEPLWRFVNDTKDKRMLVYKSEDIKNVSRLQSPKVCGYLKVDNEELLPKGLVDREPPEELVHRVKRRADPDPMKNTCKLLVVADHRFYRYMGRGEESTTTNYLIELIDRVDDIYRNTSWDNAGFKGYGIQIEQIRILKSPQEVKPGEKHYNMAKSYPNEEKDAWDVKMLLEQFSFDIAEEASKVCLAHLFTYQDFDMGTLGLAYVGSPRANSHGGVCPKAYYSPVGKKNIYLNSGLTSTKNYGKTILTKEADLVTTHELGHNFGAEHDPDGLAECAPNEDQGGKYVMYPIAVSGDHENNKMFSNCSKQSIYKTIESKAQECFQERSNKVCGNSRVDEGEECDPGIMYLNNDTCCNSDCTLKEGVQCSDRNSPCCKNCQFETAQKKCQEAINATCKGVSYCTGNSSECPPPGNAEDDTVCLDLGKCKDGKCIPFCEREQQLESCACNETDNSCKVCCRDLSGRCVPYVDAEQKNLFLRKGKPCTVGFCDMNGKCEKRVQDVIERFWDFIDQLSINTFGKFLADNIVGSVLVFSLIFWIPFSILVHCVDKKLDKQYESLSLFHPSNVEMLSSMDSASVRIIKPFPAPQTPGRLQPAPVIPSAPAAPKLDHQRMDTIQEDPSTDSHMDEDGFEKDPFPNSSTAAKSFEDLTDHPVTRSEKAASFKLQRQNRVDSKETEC

Compound: CN1C(=O)N(C[C@H](C(=O)NO)[C@@H](CC2CCCC2)C(=O)N2CCCCC2)C(=O)C1(C)C
Ki [1]: 230 nM | IC50 [2]: > 10000 nM

Compound: CC[C@H](C(=O)NO)[C@H](C(=O)N1CCCC[C@H]1C(=O)NC)c1ccc(OC)cc1
Ki (Collagenase 3): 7 nM | Ki [1]: 8 nM | IC50 [2]: 836 nM | Ki (Interstitial collagenase): 25 nM | Ki (Stromelysin-1): 11 nM

Compound: CNC(=O)[C@@H](NC(=O)[C@H](c1ccc(OC)cc1)[C@H](CN1C(=O)N(C)C(C)(C)C1=O)C(=O)NO)C(C)(C)C
Ki (Collagenase 3): 3 nM | Ki [1]: 57 nM | IC50 [2]: 484 nM | Ki (Interstitial collagenase): 0.7 nM | Ki (Stromelysin-1): 12 nM

Compound: CC[C@H](C(=O)NO)[C@H](C(=O)N1CCCC[C@H]1C(=O)NC)c1ccc(Cl)cc1
Ki (Collagenase 3): 2 nM | Ki [1]: 5 nM | IC50 [2]: 316 nM | clearance [3]: 28.1 mL/min/kg | Vd [4]: 16.7 L/kg | Cmax (Rattus norvegicus): 388.6 nM | bioavailability [5]: 47.1% | Ki (Interstitial collagenase): 0.7 nM

Compound: COc1ccc([C@@H](C(=O)N2CCCCC2)[C@H](CN2C(=O)N(C)C(C)(C)C2=O)C(=O)NO)cc1
Ki (Collagenase 3): 19 nM | Ki [1]: 321 nM | IC50 [2]: > 10000 nM | Ki (Interstitial collagenase): 83 nM | Ki (Stromelysin-1): 187 nM

The next lines start with the values.

Ki (Collagenase 3): 55 nM | Ki [1]: 66 nM | IC50 [2]: > 10000 nM | Ki (Interstitial collagenase): 213 nM | Ki (Stromelysin-1): 300 nM
Compound: COc1ccc([C@@H](C(=O)N2CCCCC2)[C@H](CO)C(=O)NO)cc1

Ki (Collagenase 3): 10 nM | Ki [1]: 8 nM | IC50 [2]: > 10000 nM | clearance [3]: 23.2 mL/min/kg | Vd [4]: 1.06 L/kg | Cmax (Rattus norvegicus): 38.1 nM | bioavailability [5]: 8.4% | Ki (Interstitial collagenase): 23 nM
Compound: CNC(=O)[C@@H]1CCCCN1C(=O)[C@H](c1ccc(OC)cc1)[C@H](CO)C(=O)NO

Ki (Collagenase 3): 0.5 nM | IC50 [2]: 48 nM | clearance [3]: 10 mL/min/kg | Vd [4]: 0.34 L/kg | Cmax (Rattus norvegicus): 42.7 nM | bioavailability [5]: 3.2% | Ki (Interstitial collagenase): 1 nM
Compound: CNC(=O)[C@@H](NC(=O)C(c1ccc(OC)cc1)C(CO)C(=O)NO)C(C)(C)C (single isomer, unassigned)
